Measured values reported in ChEMBL document CHEMBL1671665, “Effect of beta-1,6-glucan inhibitors on the invasion process of Candida albicans: potential mechanism of their in vivo efficacy” (Antimicrob Agents Chemother, 2009).
Converted amounts (≈) assume the structure as drawn. The source made the active and inactive calls. No cut-off for these calls is given here.

What was measured:
Candida albicans [1] = test: Antifungal activity against Candida albicans ATCC 90028 by microdilution method; assay type: functional
Method in brief: (§1)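 Broth microdilution per NCCLS M27-A2 in MOPS-buffered RPMI with Alamar Blue, incubated at 30°C. Starting inoculum 1 × 10³ to 3 × 10⁴ cells/ml. End point MIC-2: 50% reduction in A570 against drug-free control. Duplicate runs, repeated on another day if they disagreed.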

Candida albicans [2] = test: Antifungal activity against Candida albicans ATCC 24433 in RPMI media by microdilution method; assay type: functional; method in brief: as §1
Candida albicans [3] = test: Antifungal activity against Candida albicans ATCC 24433 in Lee's media by microdilution method; assay type: functional
Method in brief: (§2)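 Broth microdilution per NCCLS at 30°C, inoculum 1 × 10³ to 3 × 10⁴ cells/ml. Medium was MEM, SDB, YNB, Spider or Lee's, all without Alamar Blue. End point MIC-2: 50% drop in OD600 against drug-free control. RPMI run used MOPS-buffered RPMI with Alamar Blue read at 570 nm. Duplicates.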

Saccharomyces cerevisiae [4] = test: Antifungal activity against Saccharomyces cerevisiae CY-5a expressing ScKRE6-CaSKN1 gene by microdilution method; assay type: functional
Candida albicans [5] = test: Antifungal activity against Candida albicans ATCC 90028 assessed as inhibition of adherence of fungal cell to human A549 cells; assay type: functional, organism-based
Method in brief: (§3)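 Yeast pretreated with drug in MOPS-buffered RPMI at 30°C overnight without shaking. 100 or 200 cells in DPBS overlaid on confluent A549 monolayers (DMEM/10% FBS), 45 min at 37°C, 5% CO2. Washed, covered with SDA, colonies counted after 48 h at 30°C. Percent reduction of adherence; triplicate, mean ± SD.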

Saccharomyces cerevisiae [6] = test: Antifungal activity against Saccharomyces cerevisiae AY-10c expressing ScKRE6 gene by microdilution method; assay type: functional
Candida albicans [7] = test: Antifungal activity against Candida albicans ATCC 90028 infected in Slc::ddY mouse assessed as survival rate at 10 mg/kg, po tid administered 1 hr post infection for 1 day measured on day 30; conditions: ATCC 90028, po
Candida albicans [8] = test: Antifungal activity against Candida albicans ATCC 90028 infected in reconstituted human vaginal epithelium tissue assessed as inhibition of fungal cell invasion in to the tissue at 0.25 ug/ml using […] and methylene blue stain by light microscopy; assay type: functional, organism-based
Method in brief: (§4)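 RHVE (A431 keratinocytes) infected with 2 × 10⁶ ATCC 90028 cells that had been pretreated with drug. Drug also added to the maintenance medium. After 24 h at 37°C, 5% CO2, tissue fixed in formaldehyde; semithin sections stained with […]/methylene blue and examined by light microscopy.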

Pichia kudriavzevii [9] = test: Inhibition of beta-1.6-glucan synthesis in Candida krusei ATCC 44507 assessed as [14C] glucose incorporation after 3 hrs; assay type: functional, organism-based
Method in brief: (§5)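 Exponential cells suspended in RPMI 1640 (A595 about 0.6) with drug and [14C]glucose, 3 h at 30°C with occasional shaking. Cells extracted with 3% NaOH at 80°C for 1 h; mannan precipitated with Fehling's reagent. Insoluble fraction digested overnight with Zymolyase to separate β-1,6-glucan. Percent change in incorporated radioactivity against control.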

Candida albicans [10] = test: Antifungal activity against Candida albicans ATCC 90028 assessed as degradation of mannan layer of the cell wall at 1 ug/ml after 6 hrs using fluorescein-conjugated concanavalin A stain by fluorescent microscopy; assay type: functional, organism-based
Method in brief: (§6)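 Budding yeast at 1 × 10³ cells/ml exposed to drug in MOPS-buffered RPMI for 6 h with shaking (legend gives 30°C). Cells fixed in 3% glutaraldehyde/0.1 M phosphate for 2 h. For mannan: stained 30 min with 10 μg/ml fluorescein–concanavalin A, fluorescence microscopy. For TEM: 2% OsO4 postfix, Spurr's resin, uranyl acetate/lead citrate stained sections.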

Candida albicans [11] = test: Antifungal activity against Candida albicans ATCC 24433 in MEM media by microdilution method; assay type: functional; method in brief: as §2
Candida albicans [12] = test: Inhibition of beta-1.6-glucan synthesis in Candida albicans ATCC 90028 assessed as [14C] glucose incorporation at 0.063 ug/ml after 3 hrs; assay type: functional, organism-based; method in brief: as §5
Candida albicans [13] = test: Antifungal activity against Candida albicans ATCC 24433 by microdilution method; assay type: functional; method in brief: as §1
Candida albicans [14] = test: Antifungal activity against Candida albicans ATCC 90028 infected in reconstituted human vaginal epithelium tissue assessed as inhibition of fungal cell invasion in to the tissue at 1 ug/ml using […] and methylene blue stain by light microscopy; assay type: functional, organism-based; method in brief: as §4
[15] = Cmax in Slc::ddY mouse at 10 mg/kg, po tid administered 1 hr post infection for 1 day; assay type: ADME, organism-based; parameters: dose 10 mg/kg, route oral; conditions: in vivo
Candida albicans [16] = test: Antifungal activity against Candida albicans ATCC 90028 assessed as inhibition of hyphal elongation at 0.25 ug/ml in Spider medium using crystal violet stain by light microscopy; assay type: functional, organism-based
Candida albicans [17] = test: Antifungal activity against Candida albicans ATCC 90028 assessed as inhibition of hyphal elongation at 0.25 ug/ml in Lee's medium using crystal violet stain by light microscopy; assay type: functional, organism-based
[18] = Half life in Slc::ddY mouse at 10 mg/kg, po tid administered 1 hr post infection for 1 day; assay type: ADME, organism-based; parameters: dose 10 mg/kg, route oral; conditions: in vivo
Candida albicans [19] = test: Antifungal activity against Candida albicans ATCC 24433 in YNB media by microdilution method; assay type: functional; method in brief: as §2
Saccharomyces cerevisiae [20] = test: Antifungal activity against Saccharomyces cerevisiae CY-4a expressing ScKRE6-CaKRE6 gene by microdilution method; assay type: functional
Pichia kudriavzevii [21] = test: Antifungal activity against Candida krusei ATCC 44507 assessed as inhibition of adherence of fungal cell to human A549 cells; assay type: functional, organism-based; method in brief: as §3
Saccharomyces cerevisiae [22] = test: Antifungal activity against Saccharomyces cerevisiae CY-1a expressing ScKRE6 gene by microdilution method; assay type: functional
Nakaseomyces glabratus [23] = test: Antifungal activity against Candida glabrata ATCC 48435 infected in Slc::ddY mouse assessed as survival rate at 3.3 mg/kg, po tid administered 1 hr post infection for 1 day measured on day 14; assay type: functional
Method in brief: (§7)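 Five-week-old female Slc:ddY mice, made neutropenic with cyclophosphamide 200 mg/kg ip 4 days before and 1 day after infection. SDA-grown cells in 0.1% Tween 80 saline were injected into the tail vein: C. albicans 2.6 × 10⁴ cells, C. glabrata 2.4 × 10⁸ cells. Oral dosing at 1, 4 and 7 h post-infection. Controls got 5% glucose with 1% lactic acid. 10 mice/group; mortality followed 14 or 30 days.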

Nakaseomyces glabratus [24] = test: Antifungal activity against Candida glabrata ATCC 48435 by microdilution method; assay type: functional; method in brief: as §1
Candida albicans [25] = test: Antifungal activity against Candida albicans ATCC 90028 assessed as inhibition of hyphal elongation at 0.25 ug/ml in HFM-7 medium using crystal violet stain by light microscopy; assay type: functional, organism-based
Nakaseomyces glabratus [26] = test: Antifungal activity against Candida glabrata ATCC 48435 infected in Slc::ddY mouse assessed as survival rate at 10 mg/kg, po tid administered 1 hr post infection for 1 day measured on day 14; assay type: functional; method in brief: as §7
Nakaseomyces glabratus [27] = test: Inhibition of beta-1.6-glucan synthesis in Candida glabrata ATCC 48435 assessed as [14C] glucose incorporation after 3 hrs; assay type: functional, organism-based; method in brief: as §5
Saccharomyces cerevisiae [28] = test: Antifungal activity against Saccharomyces cerevisiae CY-3a expressing ScKRE6-CaSKN2 gene by microdilution method; assay type: functional
Candida albicans [29] = test: Antifungal activity against Candida albicans ATCC 24433 in SDB media by microdilution method; assay type: functional; method in brief: as §2
Pichia kudriavzevii [30] = test: Antifungal activity against Candida krusei ATCC 44507 by microdilution method; assay type: functional; method in brief: as §1
Nakaseomyces glabratus [31] = test: Antifungal activity against Candida glabrata ATCC 48435 assessed as inhibition of adherence of fungal cell to human A549 cells; assay type: functional, organism-based; method in brief: as §3
Candida albicans [32] = test: Antifungal activity against Candida albicans ATCC 90028 assessed as degradation of mannan layer of the cell wall at >0.25 ug/ml after 6 hrs using fluorescein-conjugated concanavalin A stain by fluorescent microscopy; assay type: functional, organism-based; method in brief: as §6
Candida albicans [33] = test: Antifungal activity against Candida albicans ATCC 24433 in Spider media by microdilution method; assay type: functional; method in brief: as §2
Candida albicans [34] = test: Inhibition of beta-1.6-glucan synthesis in Candida albicans ATCC 90028 assessed as [14C] glucose incorporation after 3 hrs; assay type: functional, organism-based; method in brief: as §5
Candida albicans [35] = test: Antifungal activity against Candida albicans ATCC 90028 assessed as absence of outer layer of the cell wall at 1 ug/ml after 6 hrs by TEM; assay type: functional, organism-based; method in brief: as §6

SMILES | MIC (Candida albicans [1]) [µg/mL] | MIC (Candida albicans [2]) [µg/mL] | MIC (Candida albicans [3]) [µg/mL] | MIC (Saccharomyces cerevisiae [4]) [µg/mL] | MIC (Saccharomyces cerevisiae [6]) [µg/mL] | MIC (Candida albicans [11]) [µg/mL] | MIC (Candida albicans [13]) [µg/mL] | MIC (Candida albicans [19]) [µg/mL] | MIC (Saccharomyces cerevisiae [20]) [µg/mL] | MIC (Saccharomyces cerevisiae [22]) [µg/mL] | MIC (Nakaseomyces glabratus [24]) [µg/mL] | MIC (Saccharomyces cerevisiae [28]) [µg/mL] | MIC (Candida albicans [29]) [µg/mL] | MIC (Pichia kudriavzevii [30]) [µg/mL] | MIC (Candida albicans [33]) [µg/mL] | further results
Cc1c(-c2ccccc2)c(N2CC[C@H](N(C)C)C2)n2c(nc3ncccc32)c1C#N | > 32 | > 16 | 0.125 (≈ 0.315 µM) | 0.25 (≈ 0.631 µM) | 0.25 (≈ 0.631 µM) | > 16 | > 32 | 16 (≈ 40.4 µM) | 0.25 (≈ 0.631 µM) | 0.5 (≈ 1.26 µM) | 0.125 (≈ 0.315 µM) | 0.25 (≈ 0.631 µM) | 4 (≈ 10.1 µM) | 0.5 (≈ 1.26 µM) | 0.125 (≈ 0.315 µM) | Activity (Candida albicans [5]): Active; survival at 10 mg/kg (Candida albicans [7]): 50%; Activity (Candida albicans [8]): Active; inhibition (Pichia kudriavzevii [9]): Active; Activity (Candida albicans [10]): Active; inhibition (Candida albicans [12]): Active; Activity (Candida albicans [14]): Active; Cmax [15]: 710 ng/mL; Activity (Candida albicans [16]): Active; Activity (Candida albicans [17]): Active; half-life [18]: 4.4 h; Activity (Pichia kudriavzevii [21]): Active; survival at 3.3 mg/kg (Nakaseomyces glabratus [23]): 90%; Activity (Candida albicans [25]): Active; survival at 10 mg/kg (Nakaseomyces glabratus [26]): 100%; inhibition (Nakaseomyces glabratus [27]): Active; Activity (Nakaseomyces glabratus [31]): Active; Activity (Candida albicans [32]): Active; inhibition (Candida albicans [34]): Active
Cc1c(-c2ccccc2)c(N2CC[C@H](N(C)C)C2)n2c(nc3ccccc32)c1C#N | > 32 | > 16 | 0.125 (≈ 0.316 µM) | 0.25 (≈ 0.632 µM) | 0.125 (≈ 0.316 µM) | > 16 | > 32 | 16 (≈ 40.5 µM) | 0.125 (≈ 0.316 µM) | 0.125 (≈ 0.316 µM) | 0.016 (≈ 0.0405 µM) | 0.125 (≈ 0.316 µM) | 2 (≈ 5.06 µM) | 0.25 (≈ 0.632 µM) | 0.063 (≈ 0.159 µM) | Activity (Candida albicans [35]): Active
CCc1c(C)c(C#N)c2nc3ccccc3n2c1NCCN(CC)CC | 16 (≈ 45.8 µM) | – | – | 16 (≈ 45.8 µM) | 8 (≈ 22.9 µM) | – | 8 (≈ 22.9 µM) | – | 16 (≈ 45.8 µM) | 8 (≈ 22.9 µM) | 1 (≈ 2.86 µM) | 8 (≈ 22.9 µM) | – | 16 (≈ 45.8 µM) | – | –
